≈ marks a conversion by molar mass, not a printed value.
Assays:
Aspergillus niger = test: Antifungal activity against Aspergillus niger; type: functional
In short: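 Disk diffusion assay measuring growth inhibition of Aspergillus niger, run by an earlier published method. The zone of inhibition is reported as an area rather than a diameter.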

HCT-116 = test: Cytotoxicity against human HCT116 cells after 72 hrs by MTS method; type: functional, cell-based; details: HCT-116, 72 h
In short: (§1)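 Cells grown in McCoy's 5A with 10% heat-inactivated fetal bovine serum and seeded 24 h before dosing. Serially diluted compound was added, then incubated 72 h at 37 °C. MTS with phenazine methosulfate was added for 3 h more, and absorbance at 492 nm gave survival relative to untreated controls. IC50 was taken from six-point curves (5-fold dilutions), each point in duplicate.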

LX-1 = test: Cytotoxicity against human LX1 cells after 72 hrs by MTS method; type: functional, cell-based; details: LX-1, 72 h; in short: as §1
A2780 = test: Cytotoxicity against human A2780 cells after 72 hrs by MTS method; type: functional, cell-based; details: A2780, 72 h; in short: as §1
KB = test: Cytotoxicity against human KB cells after 72 hrs by MTS method; type: functional, cell-based

| SMILES | inhibition zone (IZ) (Aspergillus niger) [mm2] | IC50 (HCT-116) [nM] | IC50 (LX-1) [nM] | IC50 (A2780) [nM] | EC50 (KB) [µg/mL] |
| --- | --- | --- | --- | --- | --- |
| C[C@@H]1[C@H](O)[C@@H](C)/C=C/C=C/C=C/C=C/C=C/C=C/C=C/[C@H](O[C@@H]2O[C@H](C)[C@@H](O)[C@H](N)[C@@H]2O)C[C@@H]2O[C@](O)(C[C@@H](O)C[C@@H](O)[C@H](O)CC[C@@H](O)C[C@@H](O)CC(=O)O[C@H]1C)C[C@H](O)[C@H]2C(=O)O [AMPHOTERICIN B] | 254 | – | – | – | – |
| CC[C@@]1(O)C(=O)OCc2c1cc1n(c2=O)Cc2cc3ccccc3nc2-1 [CAMPTOTHECIN] | – | 9 | 120 | 4 | – |
| C=C/C(C)=C/C[C@]1(C)[C@H](C)C[C@H](O)[C@]23C(=C[C@@H](OC(=O)C(C)C)C[C@@H]12)[C@@H](OC(C)=O)O[C@H]3OC(C)=O [CASEARVESTRIN A] | 348 | 710 | 540 | 820 | 1.4 (≈ 2.77 µM) |
| C=C/C(C)=C/C[C@]1(C)[C@H](C)C[C@H](O)[C@]23C(=C[C@@H](OC(=O)C(C)CC)C[C@@H]12)[C@@H](OC(C)=O)O[C@H]3OC(C)=O (some centres undefined) [CASEARVESTRIN B] | 296 | 250 | 200 | 320 | 1.4 (≈ 2.7 µM) |
| C=C/C(C)=C/C[C@]1(C)[C@H](C)C[C@H](O)[C@]23C(=C[C@@H](OC(=O)CCCCC)C[C@@H]12)[C@@H](OC(C)=O)O[C@H]3OC(C)=O [CASEARVESTRIN C] | 177 | 260 | 290 | 420 | 0.34 (≈ 0.638 µM) |
